# Active and inactive are the calls of the source. No cut-off for these calls is given here.
# How the values were obtained:
# [1] = molecular target: T1, NAD-dependent protein deacetylase sirtuin-2 (Homo sapiens) (UniProt Q8IXJ6); experiment: Inhibition of human SIRT2 assessed as enzyme activity using Fluor-de-Lys as substrate at 100 uM by fluorometry
# T1 sequence (whole entry): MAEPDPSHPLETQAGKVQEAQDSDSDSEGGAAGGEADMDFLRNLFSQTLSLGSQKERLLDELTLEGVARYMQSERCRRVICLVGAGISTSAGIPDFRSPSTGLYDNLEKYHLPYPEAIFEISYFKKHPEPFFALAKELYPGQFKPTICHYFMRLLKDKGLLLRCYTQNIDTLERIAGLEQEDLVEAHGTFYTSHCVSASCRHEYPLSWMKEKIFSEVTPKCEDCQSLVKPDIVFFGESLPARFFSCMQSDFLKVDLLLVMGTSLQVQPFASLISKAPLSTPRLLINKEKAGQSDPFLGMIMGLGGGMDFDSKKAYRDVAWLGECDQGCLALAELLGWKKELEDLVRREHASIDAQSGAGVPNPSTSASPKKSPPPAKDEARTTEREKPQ
# Outline: (§1)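 Commercial Fluor-de-Lys kit, substrate human p53 379–382 peptide (Arg-His-Lys-Lys(Ac)). Human Sirt1 or Sirt2 was incubated with substrate, NAD+ and compound at 1 mM, also tested at 100 µM. Fluorescence scales with Lys382 deacetylation. Activity is expressed relative to control, mean ± S.E.M. of 3–4 replicates.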
# ACHN = experiment: Growth inhibition of human ACHN cells assessed as cell growth at 10 uM after 48 hrs by MTT assay; values are per cent of control
# [2] = molecular target: T2, NAD-dependent protein deacetylase sirtuin-1 (Homo sapiens) (UniProt Q96EB6); experiment: Inhibition of human SIRT1 assessed as enzyme activity using Fluor-de-Lys as substrate at 1 mM by fluorometry; set-up: scale not given: the % may be the effect or the level left; outline: as §1
# T2 sequence (whole entry): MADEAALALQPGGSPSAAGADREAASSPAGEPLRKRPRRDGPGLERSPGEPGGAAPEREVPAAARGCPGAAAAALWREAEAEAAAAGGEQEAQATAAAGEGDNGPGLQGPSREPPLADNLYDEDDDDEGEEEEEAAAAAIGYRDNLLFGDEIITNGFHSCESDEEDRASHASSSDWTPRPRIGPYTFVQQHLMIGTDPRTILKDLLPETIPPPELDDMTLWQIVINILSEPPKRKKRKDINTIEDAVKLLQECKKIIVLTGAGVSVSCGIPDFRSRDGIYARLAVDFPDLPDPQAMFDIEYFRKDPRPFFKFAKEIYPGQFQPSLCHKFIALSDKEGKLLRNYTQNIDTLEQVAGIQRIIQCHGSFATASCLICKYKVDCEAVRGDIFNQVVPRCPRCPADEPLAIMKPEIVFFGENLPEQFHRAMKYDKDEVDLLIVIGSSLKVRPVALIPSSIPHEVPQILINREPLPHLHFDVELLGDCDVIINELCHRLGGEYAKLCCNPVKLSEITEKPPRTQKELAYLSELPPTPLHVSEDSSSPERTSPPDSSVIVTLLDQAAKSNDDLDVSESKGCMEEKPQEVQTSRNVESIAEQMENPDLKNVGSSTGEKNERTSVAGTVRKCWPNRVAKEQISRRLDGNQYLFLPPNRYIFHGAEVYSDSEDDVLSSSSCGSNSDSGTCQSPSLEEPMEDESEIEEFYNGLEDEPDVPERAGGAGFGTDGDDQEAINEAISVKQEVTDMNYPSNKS
smiles,measurement,setting,value
c1cncc(-c2cnn[nH]2)c1,inhibition,[1],inactive
same,"growth, % of control at 10 µM",ACHN,111%
same,Activity,[2],88%
